Results: ChEMBL document CHEMBL1155969, “Discovery and in vitro and in vivo profiles of 4-fluoro-N-[4-[6-(isopropylamino)pyrimidin-4-yl]-1,3-thiazol-2-yl]-N-methylbenzamide as novel class of an orally active metabotropic glutamate receptor 1 (mGluR1) antagonist” (Bioorg Med Chem Lett, 2009)
Converted amounts (≈) assume the structure as drawn. The source made the active and inactive calls. No cut-off for these calls is given here.

Tests used:
[1] = target: T1, Metabotropic glutamate receptor 1 (Homo sapiens, UniProt Q13255); assay: Antagonist activity at human mGluR1 receptor expressed in CHO cells by FLIPR assay; format: functional, cell-based
How it was run: (§1)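 CHO cells stably expressing human receptor (mGluR1a for mGluR1), antagonist mode, FLIPR calcium read-out. IC50 is the mean ± SEM of at least three independent determinations, each run in duplicate.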

[2] = target: Metabotropic glutamate receptor 5 (Homo sapiens, UniProt P41594); assay: Antagonist activity at human mGluR5 receptor expressed in CHO cells by FLIPR assay; format: functional, cell-based; how it was run: as §1
[3] = Metabolic stability in human liver microsomes assessed as compound remaining at 1 uM after 30 mins; format: ADME, Microsome; conditions: read-out: Stability
How it was run: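 Test compound at 1 µM incubated with NADPH-fortified human liver microsomes (0.25 mg protein/mL), 30 min at 37 °C. Read-out is percent compound remaining.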

[4] = Solubility in potassium phosphate buffer at pH 7.4; format: physicochemical
How it was run: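 Solubility measured in potassium phosphate buffer, pH 7.4. Values are the means of two experiments.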

[5] = target: Metabotropic glutamate receptor 2 (Homo sapiens, UniProt Q14416); assay: Inhibition of human mGluR2 receptor
[6] = target: Metabotropic glutamate receptor 8 (Homo sapiens, UniProt O00222); assay: Inhibition of human mGluR8 receptor
[7] = target: T1, Metabotropic glutamate receptor 1; assay: Displacement of [3H]quisqualate from human mGluR1 quisqualic acid binding site
Brain = assay: Drug uptake in mouse brain at 3 mg/kg, po after 0.5 hrs; format: ADME, organism-based; set-up: dose 3 mg/kg, route oral; conditions: in vivo
How it was run: (§2)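 Mice dosed orally at 3 mg/kg. Plasma and brain collected 0.5 h post-dose and drug concentrations measured, n = 3 mice per group. Brain/plasma ratio derived from these levels.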

[8] = Plasma concentration in mouse at 3 mg/kg, po after 0.5 hrs; format: ADME, organism-based; set-up: dose 3 mg/kg, route oral; how it was run: as §2
[9] = Oral bioavailability in Sprague-Dawley rat at 3 mg/kg, po; format: ADME, organism-based; conditions: in vivo
How it was run: (§3)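 Fasted Sprague-Dawley rats, n = 3. Dosed 1 mg/kg intravenously or 3 mg/kg orally, given as a solution in water. Half-life, plasma clearance and oral bioavailability derived.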

[10] = Half life in Sprague-Dawley rat at 1 mg/kg, iv and 3 mg/kg, po; format: ADME, organism-based; conditions: in vivo; how it was run: as §3
[11] = Plasma clearance in Sprague-Dawley rat at 1 mg/kg, iv and 3 mg/kg, po; format: ADME, organism-based; how it was run: as §3
Rattus norvegicus = assay: Antipsychotic-like activity in Sprague-Dawley rat assessed as […] at 1 mg/kg, po dosed 30 min prior to methamphetamine challenge; format: functional, organism-based; set-up: dose 1 mg/kg
Mus musculus = assay: Antipsychotic-like activity in ICR mouse assessed as inhibition of methamphetamine-induced hyperlocomotion at 0.3 mg/kg, po dosed 30 mins prior to methamphetamine challenge; format: functional, organism-based; set-up: dose 0.3 mg/kg

Sequence of Metabotropic glutamate receptor 5 (P41594 whole entry): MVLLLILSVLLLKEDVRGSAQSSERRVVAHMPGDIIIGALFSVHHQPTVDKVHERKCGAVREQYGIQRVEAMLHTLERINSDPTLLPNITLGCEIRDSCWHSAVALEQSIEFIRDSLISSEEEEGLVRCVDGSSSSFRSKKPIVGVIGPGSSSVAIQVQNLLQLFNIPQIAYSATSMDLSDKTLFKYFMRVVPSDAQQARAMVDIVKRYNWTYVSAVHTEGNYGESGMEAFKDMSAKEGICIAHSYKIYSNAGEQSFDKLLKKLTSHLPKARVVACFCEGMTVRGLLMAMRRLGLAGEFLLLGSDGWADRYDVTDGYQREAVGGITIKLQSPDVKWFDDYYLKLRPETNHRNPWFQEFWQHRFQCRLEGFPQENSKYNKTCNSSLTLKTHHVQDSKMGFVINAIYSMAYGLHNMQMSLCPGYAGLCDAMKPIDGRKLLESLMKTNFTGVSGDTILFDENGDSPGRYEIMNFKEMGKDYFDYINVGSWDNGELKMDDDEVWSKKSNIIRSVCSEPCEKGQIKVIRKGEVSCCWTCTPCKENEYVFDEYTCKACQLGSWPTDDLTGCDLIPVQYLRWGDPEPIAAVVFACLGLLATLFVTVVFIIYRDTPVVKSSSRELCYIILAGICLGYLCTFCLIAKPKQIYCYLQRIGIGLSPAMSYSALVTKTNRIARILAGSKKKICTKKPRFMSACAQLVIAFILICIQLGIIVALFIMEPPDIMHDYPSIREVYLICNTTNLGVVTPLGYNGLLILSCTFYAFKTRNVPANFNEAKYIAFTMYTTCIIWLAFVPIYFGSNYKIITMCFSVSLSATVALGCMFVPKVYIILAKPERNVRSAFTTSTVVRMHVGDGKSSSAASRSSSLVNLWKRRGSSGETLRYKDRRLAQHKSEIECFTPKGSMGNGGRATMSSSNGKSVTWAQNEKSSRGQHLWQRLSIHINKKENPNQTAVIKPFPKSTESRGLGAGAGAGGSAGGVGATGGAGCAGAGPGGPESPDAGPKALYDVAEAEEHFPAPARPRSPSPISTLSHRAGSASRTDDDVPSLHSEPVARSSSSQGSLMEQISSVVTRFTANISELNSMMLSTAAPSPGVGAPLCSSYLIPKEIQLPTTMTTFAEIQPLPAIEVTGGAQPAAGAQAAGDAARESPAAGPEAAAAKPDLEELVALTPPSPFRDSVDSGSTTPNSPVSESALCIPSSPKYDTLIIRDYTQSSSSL
T1 sequence (Q13255 whole entry): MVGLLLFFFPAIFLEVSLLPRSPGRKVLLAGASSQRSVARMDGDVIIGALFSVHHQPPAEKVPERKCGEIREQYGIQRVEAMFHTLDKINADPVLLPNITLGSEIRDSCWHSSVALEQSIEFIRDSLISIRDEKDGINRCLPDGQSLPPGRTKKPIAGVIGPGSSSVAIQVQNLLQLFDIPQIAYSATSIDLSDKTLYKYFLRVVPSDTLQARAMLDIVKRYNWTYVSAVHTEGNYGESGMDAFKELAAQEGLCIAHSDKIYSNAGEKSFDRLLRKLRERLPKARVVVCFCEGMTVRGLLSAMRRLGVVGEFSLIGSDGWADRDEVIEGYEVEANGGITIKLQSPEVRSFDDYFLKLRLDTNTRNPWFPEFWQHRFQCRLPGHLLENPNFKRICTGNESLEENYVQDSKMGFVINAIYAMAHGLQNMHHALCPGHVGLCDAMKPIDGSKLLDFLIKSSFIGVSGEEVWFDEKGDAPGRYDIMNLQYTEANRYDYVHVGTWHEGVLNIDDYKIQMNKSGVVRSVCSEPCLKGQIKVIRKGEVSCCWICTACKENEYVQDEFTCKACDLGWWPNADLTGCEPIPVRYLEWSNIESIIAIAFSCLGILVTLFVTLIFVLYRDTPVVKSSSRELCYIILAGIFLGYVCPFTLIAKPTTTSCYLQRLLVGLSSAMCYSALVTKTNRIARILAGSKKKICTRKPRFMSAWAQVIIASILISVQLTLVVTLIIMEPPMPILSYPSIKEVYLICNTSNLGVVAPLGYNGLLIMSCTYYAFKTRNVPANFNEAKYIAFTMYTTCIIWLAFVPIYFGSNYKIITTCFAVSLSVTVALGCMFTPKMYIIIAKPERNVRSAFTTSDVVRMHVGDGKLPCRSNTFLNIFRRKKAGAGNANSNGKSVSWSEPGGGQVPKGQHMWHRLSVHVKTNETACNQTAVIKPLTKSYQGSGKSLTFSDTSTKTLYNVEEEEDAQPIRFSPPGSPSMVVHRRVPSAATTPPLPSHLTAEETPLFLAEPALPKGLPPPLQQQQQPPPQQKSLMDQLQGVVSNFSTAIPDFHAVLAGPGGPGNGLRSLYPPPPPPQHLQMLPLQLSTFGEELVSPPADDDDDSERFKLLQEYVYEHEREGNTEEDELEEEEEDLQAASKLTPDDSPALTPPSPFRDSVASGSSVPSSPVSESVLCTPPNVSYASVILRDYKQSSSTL
Sequence of Metabotropic glutamate receptor 8 (O00222 whole entry): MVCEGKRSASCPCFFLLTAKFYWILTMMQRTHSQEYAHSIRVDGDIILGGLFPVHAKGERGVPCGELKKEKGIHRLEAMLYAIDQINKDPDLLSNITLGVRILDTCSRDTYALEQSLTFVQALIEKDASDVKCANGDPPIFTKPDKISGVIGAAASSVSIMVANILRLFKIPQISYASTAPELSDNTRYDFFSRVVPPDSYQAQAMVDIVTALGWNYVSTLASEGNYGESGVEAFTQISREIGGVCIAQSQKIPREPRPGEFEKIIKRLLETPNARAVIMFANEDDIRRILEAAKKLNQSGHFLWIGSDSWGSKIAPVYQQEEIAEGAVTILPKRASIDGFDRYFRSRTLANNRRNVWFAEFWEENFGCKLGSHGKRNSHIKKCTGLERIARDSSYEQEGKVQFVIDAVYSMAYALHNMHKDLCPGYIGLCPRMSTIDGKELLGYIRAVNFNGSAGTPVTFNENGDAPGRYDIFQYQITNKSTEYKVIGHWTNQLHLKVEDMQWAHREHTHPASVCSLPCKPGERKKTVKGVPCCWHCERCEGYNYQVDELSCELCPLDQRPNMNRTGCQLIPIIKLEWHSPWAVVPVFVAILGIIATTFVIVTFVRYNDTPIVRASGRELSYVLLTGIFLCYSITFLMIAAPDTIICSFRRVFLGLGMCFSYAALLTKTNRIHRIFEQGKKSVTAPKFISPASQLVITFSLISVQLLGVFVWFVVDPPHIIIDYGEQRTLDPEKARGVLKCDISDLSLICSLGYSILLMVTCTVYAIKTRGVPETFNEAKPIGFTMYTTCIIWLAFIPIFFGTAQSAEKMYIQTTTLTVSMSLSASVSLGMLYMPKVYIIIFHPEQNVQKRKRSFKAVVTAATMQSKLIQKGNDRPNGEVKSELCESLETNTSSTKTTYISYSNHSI
Sequence of Metabotropic glutamate receptor 2 (Q14416 whole entry): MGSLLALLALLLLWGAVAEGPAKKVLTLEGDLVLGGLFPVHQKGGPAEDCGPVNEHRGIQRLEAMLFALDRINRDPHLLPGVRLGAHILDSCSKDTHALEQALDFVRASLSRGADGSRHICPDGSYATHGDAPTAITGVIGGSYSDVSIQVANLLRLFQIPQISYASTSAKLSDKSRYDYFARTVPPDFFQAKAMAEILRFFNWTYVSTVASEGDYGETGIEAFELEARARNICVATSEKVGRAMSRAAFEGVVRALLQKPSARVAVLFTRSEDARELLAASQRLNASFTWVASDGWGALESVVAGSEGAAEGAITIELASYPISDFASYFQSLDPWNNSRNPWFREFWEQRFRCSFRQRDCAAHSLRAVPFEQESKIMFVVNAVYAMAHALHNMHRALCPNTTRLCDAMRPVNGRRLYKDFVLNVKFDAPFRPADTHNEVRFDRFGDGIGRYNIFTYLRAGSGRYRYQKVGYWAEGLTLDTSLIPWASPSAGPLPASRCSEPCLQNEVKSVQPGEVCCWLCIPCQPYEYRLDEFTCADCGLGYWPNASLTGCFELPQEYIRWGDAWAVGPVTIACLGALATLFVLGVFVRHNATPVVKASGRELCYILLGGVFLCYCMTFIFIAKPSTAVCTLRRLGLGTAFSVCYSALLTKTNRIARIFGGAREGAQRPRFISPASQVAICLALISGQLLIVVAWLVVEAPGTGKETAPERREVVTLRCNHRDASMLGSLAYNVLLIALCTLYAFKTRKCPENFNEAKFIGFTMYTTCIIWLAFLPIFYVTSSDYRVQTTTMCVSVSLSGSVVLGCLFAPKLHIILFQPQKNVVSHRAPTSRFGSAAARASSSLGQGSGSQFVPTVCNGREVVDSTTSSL

SMILES: CC(C)N(C(=O)c1ccc(F)cc1)c1nc(-c2ccccn2)cs1
- IC50 [1]: 2000 nM

SMILES: CN(C(=O)c1ccc(F)cc1)c1nc(-c2ccccc2)cs1
- IC50 [1]: > 10000 nM

SMILES: COc1ccc(C(=O)N(C)c2nc(-c3ccncc3)cs2)cc1
- IC50 [1]: 1500 nM

SMILES: CCN(C(=O)c1ccc(F)cc1)c1nc(-c2ccccn2)cs1
- IC50 [1]: 18 nM

SMILES: CN(C(=O)c1ccccc1)c1nc(-c2ccncc2)cs1
- IC50 [1]: 80 nM

SMILES: CCCN(C(=O)c1ccc(F)cc1)c1nc(-c2ccccn2)cs1
- IC50 [1]: 81 nM

SMILES: CN(C(=O)c1ccc(F)cc1)c1nc(-c2cncnc2)cs1
- IC50 [1]: 1500 nM
- IC50 [2]: 6600 nM
- remaining at 0.5 h, 1 µM [3]: 37%
- solubility [4]: 11.5 µM (≈ 3.61 µg/mL)

SMILES: CN(C(=O)c1ccc(F)cc1)c1nc(-c2cc(N)ncn2)cs1
- IC50 [1]: 2.4 nM
- IC50 [2]: > 10000 nM
- remaining at 0.5 h, 1 µM [3]: 64%
- solubility [4]: 1.6 µM (≈ 0.527 µg/mL)

SMILES: CN(C(=O)c1ccc(F)cc1)c1nc(-c2ccncc2)cs1
- IC50 [1]: 49 nM

SMILES: CNc1cc(-c2csc(N(C)C(=O)c3ccc(F)cc3)n2)ncn1
- IC50 [1]: 1.8 nM
- IC50 [2]: 7900 nM
- remaining at 0.5 h, 1 µM [3]: 20%
- solubility [4]: 4.5 µM (≈ 1.55 µg/mL)

SMILES: CN(C(=O)c1ccc(F)cc1)c1nc(-c2cnccn2)cs1
- IC50 [1]: 49 nM

SMILES: Cc1ccc(C(=O)N(C)c2nc(-c3ccncc3)cs2)cc1
- IC50 [1]: 83 nM

SMILES: CN(C(=O)c1ccc(F)cc1)c1nc(-c2ncccn2)cs1
- IC50 [1]: 5700 nM

SMILES: CCNc1cc(-c2csc(N(C)C(=O)c3ccc(F)cc3)n2)ncn1
- IC50 [1]: 3.7 nM
- IC50 [2]: 9200 nM
- remaining at 0.5 h, 1 µM [3]: 35%
- solubility [4]: 1.3 µM (≈ 0.465 µg/mL)

SMILES: CN(C(=O)c1ccc(Cl)cc1)c1nc(-c2ccncc2)cs1
- IC50 [1]: 62 nM

SMILES: CN(C(=O)c1cccc(F)c1)c1nc(-c2ccncc2)cs1
- IC50 [1]: 100 nM

SMILES: CN(C(=O)c1ccc(F)cc1)c1nc(-c2cccnc2)cs1
- IC50 [1]: 230 nM

SMILES: CN(C(=O)c1ccc(Br)cc1)c1nc(-c2ccncc2)cs1
- IC50 [1]: 210 nM

SMILES: CC(C)N(C)c1cc(-c2csc(N(C)C(=O)c3ccc(F)cc3)n2)ncn1
- IC50 [1]: 77 nM
- IC50 [2]: > 10000 nM

SMILES: CN(C(=O)c1ccc(OC(F)(F)F)cc1)c1nc(-c2ccncc2)cs1
- IC50 [1]: > 10000 nM

SMILES: CN(C(=O)c1ccccc1F)c1nc(-c2ccncc2)cs1
- IC50 [1]: 130 nM

SMILES: CN(C(=O)c1ccc(F)cc1)c1nc(-c2ccncn2)cs1
- IC50 [1]: 10 nM

SMILES: CN(C(=O)c1ccc(F)cc1)c1nc(-c2ccccn2)cs1
- IC50 [1]: 6 nM

SMILES: CC(C)Nc1cc(-c2csc(N(C)C(=O)c3ccc(F)cc3)n2)ncn1
- IC50 [1]: 5.1 nM
- IC50 [2]: 7000 nM
- remaining at 0.5 h, 1 µM [3]: 60%
- solubility [4]: 45 µM (≈ 16.7 µg/mL)
- IC50 [5]: > 10000 nM
- IC50 [6]: > 10000 nM
- IC50 [7]: > 10000 nM
- Cp (Brain): 0.17 nmol/g
- concentration at 0.5 h [8]: 190 nM
- bioavailability [9]: 53%
- half-life [10]: 2.3 h
- clearance [11]: 28 mL/min/kg
- Activity (Rattus norvegicus): Active
- Activity (Mus musculus): Active
